Ecoli rRNA inh: reduced GFP signal of wild-type E. coli, primary screen, bacterial rRNA inhibitor project, GFP/RFP fluorescence, OD600, single point; 350,000 compounds, 1.6% hits; GFP signal change (wild-type ribosome), % (no concentration beside the values); AID 720706, 2013; E. coli WT GFP vs humanized-ribosome RFP mutants, 24 h; active compounds read low; DMSO median 0, no signal -100;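 active = significant combined selectivity score with lowered wild-type GFP, culture density cut under 30%, mutant RFP and density less affected; inactive = any of these conditions unmet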
Env fusion inh: inhibitors of HIV-1 Env-driven cell-cell fusion, primary screen, HeLa-JRFL effector, CEM21 target cells, luciferase; AID 651610, 2012; 360,000 compounds, 1.1% hits; inhibition, % at 12.3 µM;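 active = mean replicate inhibition score of at least 50 and every replicate individually at or above 50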
FN deposit inh: inhibitors of fibronectin matrix deposition, primary screen, AH1F cells, Alexa488-fibronectin fluorescence, plate reader; AH1F fibroblasts, overnight; AID 743247, 2014; inhibition, % at 12.6 µM; 350,000 compounds, 0.086% hits;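 active = mean inhibition across replicates of 30% or more, regardless of how many single replicates reach that level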
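Test system: AH1F fibroblast monolayer depositing Alexa488-labelled fibronectin into matrix. Input: 10000 cells per well. Technique: fluorescence, ex 485 nm, em 525 nm. Buffer or medium: DMEM plus 2% serum, read in PBS. Timing: 1 h cell adhesion before compound, then overnight fibronectin incubation. Compound: single dose, pinned. Read-out basis: inhibition from reduced deposited-fibronectin fluorescence.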
Vif inh: HIV Vif self-association inhibitors, primary screen, imaging, HEK293T, single point; HEK293T cells, Vif self-association by quenched fluorescence, 24 h; inhibition, % at 7.49 µM; 340,000 compounds, 0.35% hits; AID 602346, 2012; in the data active = inhibition above about 50%, passing the limit was not always enough
S100A4 MyoIIA: inhibitors of S100A4-myosin IIA peptide binding, primary screen, biochemical, fluorescence polarization, TAMRA-MyoIIA peptide; inhibition, % at 10.7 µM; Protein S100-A4 (Homo sapiens), P26447; 360,000 compounds, 0.14% hits;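 active = mean inhibition of at least 70% across replicates, with every replicate also reaching that level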
Target sequence (P26447 whole entry, looked up): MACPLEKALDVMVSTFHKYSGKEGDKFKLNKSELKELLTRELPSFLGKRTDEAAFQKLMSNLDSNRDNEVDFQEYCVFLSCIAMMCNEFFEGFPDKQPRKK
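assay system = human S100A4 monomer with TAMRA-labelled myosin IIA peptide | also added = labelled myosin peptide probe, 5 nM | incubation = 5 min between mix addition and reading | control set = DMSO and TFP controls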
miR122 inh: miR-122 Renilla sensor signal increase in Huh7, primary screen, miR-122 inhibitor project, cell-based, single point, plate reader. Huh7 miR-122 Renilla luciferase sensor, 48 h; neutral wells = 0, positive control = 100. activation (reporter increase), % at 12.5 µM. 340,000 compounds, 0.3% hits. AID 602342, 2012;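 active = mean replicate activation score at least 90 and every replicate individually at or above 90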;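 also: higher luciferase means less miR-122 activity so hits act as miR-122 inhibitors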
Numbers stand for hits; i = inactive; nt = no result shown; [ ] = dose if it differs, or a comment. Compounds with a hit are over-represented: about 2.6% of the library has one in this group of screens.

SMILES	Ecoli rRNA inh	Env fusion inh	FN deposit inh	Vif inh	S100A4 MyoIIA	miR122 inh
O=C1N[C@@H](c2ccccc2)COCc2cn(nn2)CC[C@@H]1Cc1ccc(-c2ccccc2)cc1	i	nt	i	nt	nt	nt
Cc1ccc(C)c(OCC(=O)NNC(=O)c2ccc(NC(=O)C3CC3)cc2)c1	-37	i	nt	i	i	nt
COCC(=O)N(C)C[C@@H]1Oc2ncc(C#C[C@H](C)O)cc2C(=O)N([C@@H](C)CO)C[C@H]1C	i	i	i	nt	i	i
COC(=O)[C@]12CCCCC=C1N(Cc1ccccc1)C(=O)[C@H](CC(=O)N1CCCCC1)C2	-26	i	i	nt	i	nt
CC[C@H]1C/C=C\CCNC(=O)CCC(=O)N1	i	nt	i	nt	nt	nt
O=C(N/N=C/c1ccc([N+](=O)[O-])s1)c1cccc(Br)c1	nt	66	nt	nt	nt	i
O=C(NCCc1ccccc1)N1c2ccccc2Sc2ccccc21	nt	60	i	i	nt	i
COc1ccc(Cl)cc1NS(=O)(=O)c1cc(Cl)ccc1OC	i	i	nt	i	i	255
COc1cccc2c1C(=N)c1c(O)c3c(c(O)c1C2=O)CC(O)(C(C)=O)CC3OC1CC(N)C(O)C(C)O1 (stereo unspecified)	nt	nt	nt	i	nt	i
COC(=O)c1c(C)[nH]c(C(=O)OCC(=O)c2ccc(C)s2)c1C	-20	i	i	i	i	i
COc1ccc2c3c([nH]c2c1)[C@H](CO)N(C(C)=O)CC31CCN(Cc2ccccc2Cl)CC1	i	nt	nt	nt	i	nt
COc1ccc(S(=O)(=O)NCc2ccccc2)cc1Br	i	i	i	i	i	192
C[C@H]1CN([C@@H](C)CO)C(=O)c2cc(C#CC3CCCC3)cnc2O[C@H]1CN(C)S(C)(=O)=O	i	i	i	nt	i	nt
Cc1noc(C)c1NC(=O)N(C)C[C@@H]1Oc2ccc(N(C)C)cc2C(=O)N([C@H](C)CO)C[C@H]1C	i	i	nt	nt	i	i
C[C@H]1CN([C@@H](C)CO)C(=O)c2cc(NS(C)(=O)=O)ccc2O[C@H]1CN(C)CC1CCCCC1	i	i	i	nt	i	i
Cc1cccc(N2CCN(C(=O)c3cc4ccccc4oc3=O)CC2)c1C	i	i	i	68.1	i	nt
CC(C)n1cc(NC(=O)c2cc(-c3ccccc3)on2)cn1	nt	nt	nt	i	nt	114
COc1ccccc1NC(=O)c1nc(S(=O)(=O)Cc2ccccc2)ncc1Cl	i	i	42	i	i	i
N#Cc1ccccc1COC(=O)c1cccc(S(=O)(=O)N2CCCC2)c1	-28.9	i	i	i	i	i
COc1ccc(S(=O)(=O)Nc2cccc3c2O[C@@H](CN(C)C(=O)Nc2ccc(C(F)(F)F)cc2)[C@@H](C)CN([C@H](C)CO)C3=O)cc1	i	i	nt	nt	i	i
COc1ccc(CN2C[C@H](O)COC[C@@H]3O[C@@H](CC(=O)N(C)C)CC[C@H]32)cc1	i	i	i	nt	94	i
CN(N=Nc1nc[nH]c1C(N)=O)C1CCCCC1	nt	56.5	i	nt	i	i
N=c1ccn2c(n1)O[C@H]1[C@H](O)[C@@H](CO)O[C@H]12	i	i	i	nt	i	nt
CCOC(=O)c1c(CSc2ccsc2)n(C)c2cc(Br)c(O)c(CN(C)C)c12	i	87	i	i	i	nt
CC(C)C#Cc1cnc2c(c1)C(=O)N([C@H](C)CO)C[C@@H](C)[C@H](CN(C)C(=O)c1cccc(F)c1)O2	i	i	i	nt	i	i
SMILES	Ecoli rRNA inh	Env fusion inh	FN deposit inh	Vif inh	S100A4 MyoIIA	miR122 inh
CCCC(=O)N1CC2(C1)CN(C(=O)CC1CC1)[C@H](CO)c1c2c2ccc(OC)cc2n1C	i	nt	nt	nt	nt	nt
O=C(NCC[C@H]1CC[C@H](NC(=O)C2CCC2)[C@H](CO)O1)c1cc(Cl)cc(Cl)c1	i	i	i	nt	i	nt
C[C@H]1CN([C@@H](C)CO)C(=O)c2cc(-c3cncnc3)cnc2O[C@H]1CN(C)Cc1ccc(F)cc1	i	nt	i	nt	i	nt
COCC(=O)Nc1ccc2c(c1)[C@@H]1C[C@@H](CC(=O)NCCc3ccccc3)O[C@@H](CO)[C@@H]1O2	i	i	i	nt	i	i
CO[C@H]1CN(C)C(=O)c2ccc(NC(=O)C3CCC3)cc2OC[C@H](C)N(CC2CCCCC2)C[C@@H]1C	i	92[16.7 µM]	i	nt	i	nt
CC1=C(C(=O)OCc2ccccc2)C(c2ccccc2)NC(=O)N1CCCC(=O)O (stereo unspecified)	i	i	i	i	i	i
C[C@H](CO)N1C[C@H](C)[C@@H](CN(C)S(=O)(=O)c2cccs2)OCCCC[C@H](C)Oc2ccc(NS(=O)(=O)c3cn(C)cn3)cc2C1=O	i	i	i	nt	i	i
COc1ccc(-c2ccc(C#N)c(SCC(=O)NC3CC3)n2)cc1OC	i	i	i	78	i	nt
COc1cc(SC)ccc1C(=O)Nc1nc2ccccc2[nH]1	i	92	i	i	i	i
CC(C)CC#Cc1ccc2c(c1)O[C@H](CN(C)C(=O)Cc1ccccc1)[C@H](C)CN([C@H](C)CO)S2(=O)=O	i	i	i	nt	i	i
O=C(COc1ccccc1)N1c2ccccc2Sc2ccccc21	-34	i	i	i	i	i
CC1(C(=O)Nc2ccc3c(c2)OCO3)CCN1Cc1csc2ccccc12 (stereo unspecified)	i	63.2	i	nt	i	i
CCCNC(=O)N1CC2(CCN(S(=O)(=O)c3ccc(OC)cc3)CC2)c2c(n(C)c3cc(OC)ccc23)[C@@H]1CO	i	i	nt	nt	i	nt
O=C(C1CCOCC1)N1[C@@H](CO)[C@@H](c2ccccc2)C12CN(Cc1cccnc1)C2	i	nt	nt	nt	i	nt
CCC(=O)Nc1cccc(NC(=S)NC(=O)c2cccc(C)c2)c1	-17.1	i	i	i	i	nt
O=C1C2C3C=CC(C4CC34)C2C(=O)N1/N=C/c1c[nH]c2ccccc12 (stereo unspecified)	i	i	i	90.5	i	i
Cc1ccccc1-c1cnc2c(c1)C(=O)N([C@@H](C)CO)C[C@@H](C)[C@@H](CN(C)C(=O)CN(C)C)O2	i	i	i	nt	i	i
C=CC[C@H](CC(=O)NCCO)C(=O)N[C@H](COC(=O)[C@@H](CC=C)Cc1ccc(F)cc1)c1ccccc1	i	i	i	nt	i	i
Oc1ccc(Br)c(CN2CCN(c3ncc(Cc4ccccc4)cn3)CC2)c1	i	i	i	nt	i	nt
Cc1ccc(S(=O)(=O)N2CCCOC2CNC(=O)C(=O)NCCC2=CCCCC2)cc1 (stereo unspecified)	nt	59.8	i	i	nt	nt
CC(C)C(=O)NC(=S)Nc1ccc(S(=O)(=O)Nc2ccccc2)cc1	nt	i	i	i	nt	136.6
O=C(c1cc2sccc2n1Cc1ccc(F)cc1)N1CCN(c2nc3ccccc3s2)CC1	nt	87	i	i	nt	i
C[C@H](CCC(=O)O)[C@H]1CC[C@H]2[C@@H]3C(=O)C[C@@H]4CC(=O)CC[C@]4(C)[C@H]3CC(=O)[C@]12C	nt	i	i	i	i	i

Screening data deposited in PubChem by Broad Institute.
